How the values were obtained:
[1] = Metabolic stability in mouse liver microsomes assessed as UGT-mediated glucuronidation of compound by measuring half life in presence of UDPGA; assay type: ADME
Outline: (§1)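 Liver microsomal glucuronidation incubations in the presence of UDPGA; parent half-life determined.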

Liver = test: Metabolic stability in human liver microsomes assessed as parent compound remaining after 10 mins; assay type: ADME, microsome; conditions: microsomes, 10 min
Outline: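 Parent compound remaining after a 10 min incubation with human, mouse or rat liver microsomes.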

[2] = Inhibition of cynomolgus monkey 11beta-HSD2; parameters: species or system Macaca fascicularis
[3] = target: 11-beta-hydroxysteroid dehydrogenase type 2 (Rattus norvegicus, UniProt P50233); test: Inhibition of rat 11beta-HSD2
Chain of 11-beta-hydroxysteroid dehydrogenase type 2 (P50233 whole entry): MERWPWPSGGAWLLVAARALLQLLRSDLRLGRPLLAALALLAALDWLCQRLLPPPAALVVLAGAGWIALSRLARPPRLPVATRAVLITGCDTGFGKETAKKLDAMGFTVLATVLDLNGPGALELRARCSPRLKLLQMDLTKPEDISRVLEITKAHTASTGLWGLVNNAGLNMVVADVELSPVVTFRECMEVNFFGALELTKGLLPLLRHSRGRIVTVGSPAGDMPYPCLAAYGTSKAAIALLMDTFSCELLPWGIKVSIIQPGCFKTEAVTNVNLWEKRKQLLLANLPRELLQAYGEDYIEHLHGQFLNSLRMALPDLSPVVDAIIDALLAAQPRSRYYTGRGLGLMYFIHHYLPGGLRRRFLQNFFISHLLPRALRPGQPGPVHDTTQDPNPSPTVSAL

[4] = target: 11-beta-hydroxysteroid dehydrogenase 1 (Rattus norvegicus, UniProt P16232); test: Inhibition of rat 11beta-HSD1
Chain of 11-beta-hydroxysteroid dehydrogenase 1 (P16232 whole entry): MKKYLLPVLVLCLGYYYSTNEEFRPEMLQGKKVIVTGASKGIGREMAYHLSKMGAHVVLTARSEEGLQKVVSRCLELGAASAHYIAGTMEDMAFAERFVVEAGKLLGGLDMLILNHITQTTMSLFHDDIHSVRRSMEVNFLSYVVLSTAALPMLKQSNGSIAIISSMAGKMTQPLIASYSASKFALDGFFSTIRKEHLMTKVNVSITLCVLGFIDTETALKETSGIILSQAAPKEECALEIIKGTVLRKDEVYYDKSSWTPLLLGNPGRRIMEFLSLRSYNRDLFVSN

Rattus norvegicus [5] = test: Renal toxicity in rat at 300 mg/kg for 2 weeks; assay type: organism-based; conditions: in vivo, 336 h
Outline: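 Exploratory rat toxicology study lasting 2 weeks, with 300 mg/kg as the highest dose given. The study assessed hypokalemia, plasma volume expansion, hypertension and renal toxicity.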

Cytochrome P450 1A2 = Cytochrome P450 1A2 (Homo sapiens, UniProt P05177); test: Inhibition of CYP1A2 (unknown origin); assay type: ADME
Chain of Cytochrome P450 1A2 (P05177 whole entry): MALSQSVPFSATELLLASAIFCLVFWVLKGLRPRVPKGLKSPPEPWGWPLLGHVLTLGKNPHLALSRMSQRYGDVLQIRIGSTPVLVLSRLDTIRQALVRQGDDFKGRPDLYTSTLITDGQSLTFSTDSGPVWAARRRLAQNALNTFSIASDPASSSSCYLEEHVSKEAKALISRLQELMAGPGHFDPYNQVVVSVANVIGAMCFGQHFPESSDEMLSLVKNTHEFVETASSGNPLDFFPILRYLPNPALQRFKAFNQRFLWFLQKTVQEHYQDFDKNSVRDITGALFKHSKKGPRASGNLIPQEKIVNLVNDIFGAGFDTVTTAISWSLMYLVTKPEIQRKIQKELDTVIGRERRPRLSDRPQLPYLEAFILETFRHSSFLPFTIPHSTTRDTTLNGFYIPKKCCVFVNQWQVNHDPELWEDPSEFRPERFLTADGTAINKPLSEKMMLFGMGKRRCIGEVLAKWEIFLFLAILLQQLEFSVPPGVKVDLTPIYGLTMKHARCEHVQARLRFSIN

Cytochrome P450 2B6 = Cytochrome P450 2B6 (Homo sapiens, UniProt P20813); test: Inhibition of CYP2B6 (unknown origin); assay type: ADME
Chain of Cytochrome P450 2B6 (P20813 whole entry): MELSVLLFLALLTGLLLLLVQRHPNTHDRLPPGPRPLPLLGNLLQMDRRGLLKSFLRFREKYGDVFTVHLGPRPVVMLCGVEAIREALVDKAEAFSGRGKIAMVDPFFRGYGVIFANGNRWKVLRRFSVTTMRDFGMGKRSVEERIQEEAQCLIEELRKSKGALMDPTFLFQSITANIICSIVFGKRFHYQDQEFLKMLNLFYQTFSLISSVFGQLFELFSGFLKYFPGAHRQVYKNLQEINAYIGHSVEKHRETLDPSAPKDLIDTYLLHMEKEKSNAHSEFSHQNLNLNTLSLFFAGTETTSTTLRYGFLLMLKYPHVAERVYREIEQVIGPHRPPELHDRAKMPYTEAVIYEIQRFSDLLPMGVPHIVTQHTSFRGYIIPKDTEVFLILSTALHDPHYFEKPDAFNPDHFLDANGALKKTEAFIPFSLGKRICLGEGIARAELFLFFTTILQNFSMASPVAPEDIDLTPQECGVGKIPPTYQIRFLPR

Cytochrome P450 2C9 = Cytochrome P450 2C9 (Homo sapiens, UniProt P11712); test: Inhibition of CYP2C9 (unknown origin); assay type: ADME
Chain of Cytochrome P450 2C9 (P11712 whole entry): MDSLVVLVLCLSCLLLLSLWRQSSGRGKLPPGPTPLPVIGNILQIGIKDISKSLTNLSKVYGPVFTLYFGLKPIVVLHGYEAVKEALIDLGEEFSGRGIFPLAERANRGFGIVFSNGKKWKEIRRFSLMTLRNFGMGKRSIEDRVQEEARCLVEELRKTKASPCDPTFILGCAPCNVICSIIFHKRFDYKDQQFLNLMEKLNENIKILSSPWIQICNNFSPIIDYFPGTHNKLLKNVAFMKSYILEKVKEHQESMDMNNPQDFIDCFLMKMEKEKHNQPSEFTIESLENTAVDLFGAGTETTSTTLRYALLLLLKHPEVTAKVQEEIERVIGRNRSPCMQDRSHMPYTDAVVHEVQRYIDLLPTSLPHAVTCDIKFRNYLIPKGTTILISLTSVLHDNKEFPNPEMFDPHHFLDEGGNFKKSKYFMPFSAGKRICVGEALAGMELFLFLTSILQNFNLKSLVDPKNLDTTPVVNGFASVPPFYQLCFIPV

Cytochrome P450 2C19 = Cytochrome P450 2C19 (Homo sapiens, UniProt P33261); test: Inhibition of CYP2C19 (unknown origin); assay type: ADME
Chain of Cytochrome P450 2C19 (P33261 whole entry): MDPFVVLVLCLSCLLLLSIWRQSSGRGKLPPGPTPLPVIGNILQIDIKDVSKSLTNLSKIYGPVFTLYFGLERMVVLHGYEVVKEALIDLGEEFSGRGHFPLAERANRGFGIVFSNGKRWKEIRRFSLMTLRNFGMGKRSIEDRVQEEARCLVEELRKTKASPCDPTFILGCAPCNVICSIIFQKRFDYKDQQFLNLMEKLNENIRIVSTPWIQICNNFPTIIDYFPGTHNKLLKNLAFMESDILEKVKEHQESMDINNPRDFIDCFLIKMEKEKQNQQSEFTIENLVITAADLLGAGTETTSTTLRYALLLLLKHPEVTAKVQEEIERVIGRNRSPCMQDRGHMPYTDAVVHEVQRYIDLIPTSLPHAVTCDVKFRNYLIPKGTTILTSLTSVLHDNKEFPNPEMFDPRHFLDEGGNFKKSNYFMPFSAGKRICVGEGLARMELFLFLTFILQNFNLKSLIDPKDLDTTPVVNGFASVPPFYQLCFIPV

Cytochrome P450 2D6 = Cytochrome P450 2D6 (Homo sapiens, UniProt P10635); test: Inhibition of CYP2D6 (unknown origin); assay type: ADME
Chain of Cytochrome P450 2D6 (P10635 whole entry): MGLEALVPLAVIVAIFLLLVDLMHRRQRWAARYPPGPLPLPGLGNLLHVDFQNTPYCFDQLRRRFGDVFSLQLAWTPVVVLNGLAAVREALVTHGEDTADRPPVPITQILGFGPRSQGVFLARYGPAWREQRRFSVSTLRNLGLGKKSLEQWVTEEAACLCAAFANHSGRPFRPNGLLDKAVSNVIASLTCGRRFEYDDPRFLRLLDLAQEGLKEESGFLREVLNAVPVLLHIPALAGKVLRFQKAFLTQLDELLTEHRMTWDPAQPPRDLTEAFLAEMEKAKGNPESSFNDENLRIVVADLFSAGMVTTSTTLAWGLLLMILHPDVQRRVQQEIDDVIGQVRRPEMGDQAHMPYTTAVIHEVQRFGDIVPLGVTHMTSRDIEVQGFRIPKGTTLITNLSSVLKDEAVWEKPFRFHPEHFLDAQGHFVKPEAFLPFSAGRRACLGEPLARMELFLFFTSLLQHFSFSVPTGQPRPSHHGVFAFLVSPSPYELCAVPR

Cytochrome P450 3A4 = Cytochrome P450 3A4 (Homo sapiens, UniProt P08684); test: Inhibition of CYP3A4 (unknown origin); assay type: ADME
Chain of Cytochrome P450 3A4 (P08684 whole entry): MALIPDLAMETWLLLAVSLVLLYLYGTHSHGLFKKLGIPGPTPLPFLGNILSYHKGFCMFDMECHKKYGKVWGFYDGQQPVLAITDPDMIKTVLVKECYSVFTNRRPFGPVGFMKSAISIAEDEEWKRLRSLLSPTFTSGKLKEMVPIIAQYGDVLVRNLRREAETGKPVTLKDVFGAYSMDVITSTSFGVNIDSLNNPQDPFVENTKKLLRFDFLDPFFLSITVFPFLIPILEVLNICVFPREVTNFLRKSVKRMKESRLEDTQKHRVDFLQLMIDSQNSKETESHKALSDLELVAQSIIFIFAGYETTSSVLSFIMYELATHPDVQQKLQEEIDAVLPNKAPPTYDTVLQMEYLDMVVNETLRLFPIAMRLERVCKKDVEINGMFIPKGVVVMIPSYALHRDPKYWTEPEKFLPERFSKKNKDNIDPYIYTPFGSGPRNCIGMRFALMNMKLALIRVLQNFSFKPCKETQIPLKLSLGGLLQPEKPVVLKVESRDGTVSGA

[6] = Permeability from apical to basolateral side in human Caco2 cells; assay type: ADME, cell-based; conditions: Caco-2, read-out: permeability
[7] = Metabolic stability in rat liver microsomes assessed as UGT-mediated glucuronidation of compound by measuring half life in presence of UDPGA; assay type: ADME; outline: as §1
[8] = Volume of distribution at steady state in mouse at 5 mg/kg, iv; assay type: ADME, organism-based; conditions: in vivo, read-out: Vdss
[9] = Apparent elimination half life in mouse at 5 mg/kg, iv; assay type: ADME, organism-based; conditions: in vivo, read-out: betat1/2(app) (converted)
[10] = Oral bioavailability in mouse at 10 mg/kg; assay type: ADME, organism-based; conditions: in vivo
Rattus norvegicus [11] = test: Volume of distribution at steady state in rat at […], iv; assay type: ADME, organism-based; conditions: in vivo
Rattus norvegicus [12] = test: Apparent elimination half life in rat at […], iv; assay type: ADME, organism-based; conditions: in vivo
[13] = AUC (0 to 24 hrs) in rat at […], iv; assay type: ADME, organism-based; parameters: time < 24 hr, dose 7.7 mg/kg, route intravenous; conditions: in vivo
[14] = Oral bioavailability in rat at 10 mg/kg; assay type: ADME, organism-based; conditions: in vivo
[15] = Total plasma clearance in dog at 1 mg/kg, iv; assay type: ADME, organism-based, Canis lupus familiaris
[16] = Apparent elimination half life in dog at 1 mg/kg, iv; assay type: ADME, organism-based, Canis lupus familiaris; conditions: in vivo, read-out: betat1/2(app) (converted)
[17] = Volume of distribution at steady state in cynomolgus monkey at 1 mg/kg, iv; assay type: ADME, organism-based, Macaca fascicularis; conditions: in vivo, read-out: Vdss
[18] = Apparent elimination half life in cynomolgus monkey at 1 mg/kg, iv; assay type: ADME, organism-based, Macaca fascicularis; conditions: in vivo, read-out: betat1/2(app) (converted)
[19] = MRT in cynomolgus monkey at 1 mg/kg, iv; assay type: ADME, organism-based, Macaca fascicularis; conditions: in vivo
[20] = AUC (0 to 24 hrs) in cynomolgus monkey at 1 mg/kg, iv; assay type: ADME, organism-based, Macaca fascicularis; parameters: dose 1 mg/kg, time < 24 hr, route intravenous; conditions: in vivo
[21] = Oral bioavailability in cynomolgus monkey at 3 mg/kg; assay type: ADME, organism-based, Macaca fascicularis; conditions: in vivo
[22] = Protein binding in mouse plasma; assay type: ADME, cell-free; conditions: read-out: PPB (converted)
[23] = Tmax in non-fasting diet-induced obese cynomolgus monkey administered via oral gavage; assay type: ADME, Macaca fascicularis; conditions: in vivo
Plasma = test: Drug metabolism in cynomolgus monkey plasma assessed as ketone A formation at 1 mg/kg, iv; assay type: ADME, organism-based, Macaca fascicularis; conditions: in vivo
Cynomolgus monkey [24] = test: Toxicity in cynomolgus monkey assessed as HPA axis activation by measuring DHEA level at 1 to 10 mg/kg for 7 days; assay type: organism-based, Macaca fascicularis; conditions: in vivo, 168 h
Cynomolgus monkey [25] = test: Toxicity in cynomolgus monkey assessed as HPA axis activation by measuring cortisol level at 1 to 10 mg/kg for 7 days; assay type: organism-based, Macaca fascicularis; conditions: in vivo, 168 h
in vivo [26] = conditions: mouse, adipose tissue / plasma, iv, 5 mg/kg
in vivo [27] = conditions: mouse, brain / plasma, iv, 5 mg/kg

With O=C(CC1(c2ccccc2)C2CC3CC1CC(C2)C3O)N1CC(O)C1 (stereo in doubt; form 2) the half-life [1] was > 3.33 h, the Stability (Liver) was 91% and the IC50 [2] was 48 µM. The IC50 [3] was 3.5 µM, the IC50 [4] was 0.5 µM and the Activity (Rattus norvegicus [5]) was “Non-Toxic”. For the same compound, the IC50 (Cytochrome P450 1A2) was > 40 µM, the IC50 (Cytochrome P450 2B6) was > 40 µM and the IC50 (Cytochrome P450 2C9) was > 40 µM. The IC50 (Cytochrome P450 2C19) was > 40 µM, the IC50 (Cytochrome P450 2D6) was > 40 µM and the IC50 (Cytochrome P450 3A4) was > 40 µM. The Papp A→B [6] was 10.5 ×10⁻⁶ cm/s, the half-life [7] was 0.783 h and the Vd [8] was 2 L/kg. It also gave a half-life [9] of 2 h, a bioavailability [10] of 56% and a Vdss (Rattus norvegicus [11]) of 0.5 L/kg. It also gave a betat1/2(app) (Rattus norvegicus [12]) of 3 h, an AUC(0-t) at 24 h [13] of 6 µM·h and a bioavailability [14] of 20%. It also gave a clearance [15] of 11 mL/min/kg, a half-life [16] of 7.4 h and a Vd [17] of 4.2 L/kg. For the same compound, the half-life [18] was 6 h, the MRT [19] was 3.3 h and the AUC(0-t) at 24 h [20] was 2.3 µM·h. For the same compound, the bioavailability [21] was 57%, the fraction unbound [22] was 0.37 and the Tmax [23] was 0.5 h. The Drug metabolism (Plasma) was “Metabolite_Detected”, the Activity (Cynomolgus monkey [24]) was “Non-Toxic” and the Activity (Cynomolgus monkey [25]) was “Non-Toxic”. For the same compound, the Kp (in vivo [26]) was 0.15 and the Kp (in vivo [27]) was < 0.1.
